We go through three compounds from ChEMBL document CHEMBL1146654, “3-(7-Azaindolyl)-4-arylmaleimides as potent, selective inhibitors of glycogen synthase kinase-3” (Bioorg Med Chem Lett, 2004).

The target in assay [1] is T1, Protein kinase C beta type (Homo sapiens, UniProt P05771). The assay is described as follows: Inhibitory concentration against human protein kinase C-betaII using histone as substrate.
Assay [2] deals with T2, Inhibitor of nuclear factor kappa-B kinase subunit beta (Homo sapiens) (UniProt O14920).
T2 sequence (whole entry): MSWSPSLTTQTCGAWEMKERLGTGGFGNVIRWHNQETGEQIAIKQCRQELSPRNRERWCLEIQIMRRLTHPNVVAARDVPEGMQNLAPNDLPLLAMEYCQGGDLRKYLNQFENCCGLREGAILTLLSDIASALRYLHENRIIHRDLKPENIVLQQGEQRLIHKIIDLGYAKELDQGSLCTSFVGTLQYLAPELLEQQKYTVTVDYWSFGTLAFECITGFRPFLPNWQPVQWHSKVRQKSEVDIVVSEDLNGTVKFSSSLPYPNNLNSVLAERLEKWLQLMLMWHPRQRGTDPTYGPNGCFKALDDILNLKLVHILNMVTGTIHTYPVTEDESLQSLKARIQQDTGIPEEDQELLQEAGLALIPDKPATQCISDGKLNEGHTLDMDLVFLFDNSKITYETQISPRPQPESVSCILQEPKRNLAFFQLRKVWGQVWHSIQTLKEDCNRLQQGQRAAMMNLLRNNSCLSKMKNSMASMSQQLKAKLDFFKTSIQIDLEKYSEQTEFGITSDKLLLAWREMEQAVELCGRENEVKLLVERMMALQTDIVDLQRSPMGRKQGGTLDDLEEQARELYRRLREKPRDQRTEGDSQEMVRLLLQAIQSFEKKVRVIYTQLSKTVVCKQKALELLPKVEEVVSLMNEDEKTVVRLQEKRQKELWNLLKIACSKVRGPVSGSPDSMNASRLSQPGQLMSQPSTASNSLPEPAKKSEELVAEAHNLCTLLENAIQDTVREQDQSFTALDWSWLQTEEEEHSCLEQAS
As to the kind of experiment: Inhibition of I-kappa-B-kinase beta. More on the design: scale not given: the % may be the effect or the level left.

For assay [3], the target named is T3, Serine/threonine-protein kinase Sgk1 (Homo sapiens) (UniProt O00141).
T3 sequence (whole entry): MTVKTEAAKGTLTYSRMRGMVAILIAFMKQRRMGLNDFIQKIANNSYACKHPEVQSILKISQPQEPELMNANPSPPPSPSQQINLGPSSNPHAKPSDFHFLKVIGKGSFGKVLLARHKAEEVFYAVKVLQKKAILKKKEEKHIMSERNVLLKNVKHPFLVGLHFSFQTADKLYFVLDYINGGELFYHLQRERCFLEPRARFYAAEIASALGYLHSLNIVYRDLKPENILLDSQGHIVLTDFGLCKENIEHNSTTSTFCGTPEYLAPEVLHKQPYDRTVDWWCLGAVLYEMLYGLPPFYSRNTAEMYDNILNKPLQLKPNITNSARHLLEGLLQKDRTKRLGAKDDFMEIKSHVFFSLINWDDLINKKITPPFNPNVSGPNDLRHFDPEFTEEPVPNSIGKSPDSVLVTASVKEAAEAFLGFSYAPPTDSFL
The assay is described as follows: Inhibition of Serum/glucocorticoid regulated kinase. More on the design: scale not given: the % may be the effect or the level left.

The target of assay [4] is Tyrosine-protein kinase Blk (Mus musculus) (UniProt P16277). As to the kind of experiment: Inhibition of B lymphoid tyrosine kinase. More on the design: scale not given: the % may be the effect or the level left.
The target of assay [5] is Tyrosine-protein kinase CSK (Homo sapiens) (UniProt P41240). The assay is described as follows: Inhibition of Tyrosine-protein kinase CSK. On the set-up: scale not given: the % may be the effect or the level left.
For assay [6], the target named is T1, Protein kinase C beta type. The assay is described as follows: Inhibition of PKCbetaII. On the set-up: scale not given: the % may be the effect or the level left.
Target sequence in this assay (P05771 2-671 limits assumed): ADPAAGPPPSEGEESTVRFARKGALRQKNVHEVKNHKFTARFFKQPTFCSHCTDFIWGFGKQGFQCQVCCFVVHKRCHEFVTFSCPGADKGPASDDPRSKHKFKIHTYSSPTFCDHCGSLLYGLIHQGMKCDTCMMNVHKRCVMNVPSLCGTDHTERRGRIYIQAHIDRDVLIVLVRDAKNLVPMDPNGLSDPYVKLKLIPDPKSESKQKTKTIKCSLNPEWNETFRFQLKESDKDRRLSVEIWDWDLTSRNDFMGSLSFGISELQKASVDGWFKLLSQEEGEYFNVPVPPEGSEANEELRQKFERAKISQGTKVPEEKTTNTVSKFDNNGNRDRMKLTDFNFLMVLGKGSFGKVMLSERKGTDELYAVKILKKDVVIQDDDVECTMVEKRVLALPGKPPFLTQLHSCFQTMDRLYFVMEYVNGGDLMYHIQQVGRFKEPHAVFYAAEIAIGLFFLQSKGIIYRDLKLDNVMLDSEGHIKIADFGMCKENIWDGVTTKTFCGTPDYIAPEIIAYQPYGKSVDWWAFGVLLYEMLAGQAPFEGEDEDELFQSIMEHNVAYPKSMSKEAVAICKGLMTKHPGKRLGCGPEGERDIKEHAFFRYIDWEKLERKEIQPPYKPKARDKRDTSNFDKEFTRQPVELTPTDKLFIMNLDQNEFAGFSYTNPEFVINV
For assay [7], the target named is Tyrosine-protein kinase Fes/Fps (Homo sapiens) (UniProt P07332). The assay is described as follows: Inhibition of Fes kinase. More on the design: scale not given: the % may be the effect or the level left.
The target in assay [8] is Mitogen-activated protein kinase 10 (Rattus norvegicus) (UniProt P49187). As to the kind of experiment: Inhibition of c-Jun N-terminal kinase 3. On the set-up: scale not given: the % may be the effect or the level left.
In assay [9] the target is Ribosomal protein S6 kinase alpha-3 (Homo sapiens, UniProt P51812). The assay is described as follows: Inhibition of Ribosomal S6 kinase 3.
The target in assay [10] is CDK6/cyclin D3 (Homo sapiens) (UniProt P30281+Q00534). The assay is described as follows: Inhibition of Cyclin-dependent kinase 6-cyclin D3. More on the design: scale not given: the % may be the effect or the level left. It is filed as protein-complex assay.
Assay [11] deals with Protein kinase C theta type (Homo sapiens) (UniProt Q04759). As to the kind of experiment: Inhibition of PKCtheta. More on the design: scale not given: the % may be the effect or the level left.
Assay [12] addresses T4, Ribosomal protein S6 kinase alpha-5 (Homo sapiens, UniProt O75582). As to the kind of experiment: (§1) Inhibition of MSK-1 kinase. More on the design: scale not given: the % may be the effect or the level left.
For assay [13], the species on record is Homo sapiens. The assay is described as follows: Inhibition of PKA. More on the design: scale not given: the % may be the effect or the level left.
In assay [14] the target is RAC-alpha serine/threonine-protein kinase (Homo sapiens) (UniProt P31749). As to the kind of experiment: Inhibition of PKBalpha. On the set-up: scale not given: the % may be the effect or the level left.
Assay [15] has as its target Tyrosine-protein kinase Lck (Homo sapiens) (UniProt P06239). As to the kind of experiment: Inhibition of p56 Lck tyrosine kinase. On the set-up: scale not given: the % may be the effect or the level left.
The target in assay [16] is Platelet-derived growth factor receptor beta (Homo sapiens) (UniProt P09619). The assay is described as follows: Inhibition of PDGFRbeta. More on the design: scale not given: the % may be the effect or the level left.
The target of assay [17] is MAP kinase-activated protein kinase 2 (Homo sapiens) (UniProt P49137). As to the kind of experiment: Inhibition of MAP kinase-activated protein kinase 2. On the set-up: scale not given: the % may be the effect or the level left.
The target of assay [18] is Ribosomal protein S6 kinase alpha-2 (Homo sapiens) (UniProt Q15349). As to the kind of experiment: Inhibition of Ribosomal S6 kinase 2. More on the design: scale not given: the % may be the effect or the level left.
The target in assay [19] is T5, Calcium/calmodulin-dependent protein kinase type IV (Homo sapiens) (UniProt Q16566).
T5 sequence (whole entry): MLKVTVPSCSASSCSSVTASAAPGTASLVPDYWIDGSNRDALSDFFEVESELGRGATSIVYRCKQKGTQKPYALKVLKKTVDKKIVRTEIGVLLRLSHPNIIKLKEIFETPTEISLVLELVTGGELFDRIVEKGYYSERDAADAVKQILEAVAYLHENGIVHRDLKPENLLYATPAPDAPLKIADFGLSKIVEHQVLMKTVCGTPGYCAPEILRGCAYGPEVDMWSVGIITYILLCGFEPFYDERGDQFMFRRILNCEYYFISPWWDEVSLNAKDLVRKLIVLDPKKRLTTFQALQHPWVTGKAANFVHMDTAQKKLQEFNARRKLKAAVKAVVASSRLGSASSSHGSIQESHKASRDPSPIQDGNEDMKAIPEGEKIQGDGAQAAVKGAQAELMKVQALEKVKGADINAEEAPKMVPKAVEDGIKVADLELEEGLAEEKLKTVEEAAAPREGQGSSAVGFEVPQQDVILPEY
The assay is described as follows: Inhibition of Calcium/calmodulin-dependent protein kinase type IV. On the set-up: scale not given: the % may be the effect or the level left.

Assay [20] addresses Tyrosine-protein kinase Yes (Homo sapiens) (UniProt P07947). The assay is described as follows: Inhibition of Yes tyrosine kinase. More on the design: scale not given: the % may be the effect or the level left.
Assay [21] concerns the target 3-phosphoinositide-dependent protein kinase 1 (Homo sapiens, UniProt O15530). The assay is described as follows: Inhibition of PDK1.
Assay [22] addresses Glycogen synthase kinase-3 beta (Homo sapiens, UniProt P49841). The assay is described as follows: Effective concentration of compound against glycogen synthase kinase-3 in HEK293 cells. The class given is functional, cell-based. An outline of the steps: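 HEK293 cells exposed to compound; glycogen synthase activity then measured in cell extracts as ¹⁴C-UDP glucose incorporation into glycogen. EC₅₀ averaged from triplicate determinations.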

Assay [23] concerns the target Tyrosine-protein kinase Lyn (Homo sapiens, UniProt P07948). As to the kind of experiment: Inhibition of Protein tyrosine kinase Lyn.
Assay [24] deals with T4, Ribosomal protein S6 kinase alpha-5. The assay is described as §1.
The target in assay [25] is T1, Protein kinase C beta type. The assay is described as follows: Inhibition of protein kinase C-betaII at 10 uM.
Target sequence in this assay (P05771 2-671 limits assumed): as the sequence (P05771 2-671 limits assumed) above
The subject of assay [26] is Casein kinase I (Saccharomyces cerevisiae). The assay is described as follows: Inhibition of Casein kinase I. More on the design: scale not given: the % may be the effect or the level left.

Protein kinase C theta type (Homo sapiens), sequence (Q04759 whole entry, looked up): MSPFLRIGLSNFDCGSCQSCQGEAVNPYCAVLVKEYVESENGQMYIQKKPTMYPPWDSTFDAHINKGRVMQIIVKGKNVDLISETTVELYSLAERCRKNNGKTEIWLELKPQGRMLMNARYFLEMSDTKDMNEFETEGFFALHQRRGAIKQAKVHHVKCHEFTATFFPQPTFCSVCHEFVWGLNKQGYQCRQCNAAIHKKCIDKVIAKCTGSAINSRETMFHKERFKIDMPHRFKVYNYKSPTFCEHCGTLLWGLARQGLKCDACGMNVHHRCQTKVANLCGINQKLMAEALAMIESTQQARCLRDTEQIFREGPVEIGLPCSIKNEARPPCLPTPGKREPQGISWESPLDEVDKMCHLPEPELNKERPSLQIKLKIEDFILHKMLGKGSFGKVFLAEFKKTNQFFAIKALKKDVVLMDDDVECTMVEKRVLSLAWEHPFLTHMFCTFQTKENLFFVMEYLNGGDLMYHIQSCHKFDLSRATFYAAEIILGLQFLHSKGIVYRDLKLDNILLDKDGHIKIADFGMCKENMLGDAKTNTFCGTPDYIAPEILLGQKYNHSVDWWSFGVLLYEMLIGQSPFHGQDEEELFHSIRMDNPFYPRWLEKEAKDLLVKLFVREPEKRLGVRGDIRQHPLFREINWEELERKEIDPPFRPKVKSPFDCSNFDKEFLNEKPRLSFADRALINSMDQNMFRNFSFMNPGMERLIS
Platelet-derived growth factor receptor beta (Homo sapiens), sequence (P09619 whole entry): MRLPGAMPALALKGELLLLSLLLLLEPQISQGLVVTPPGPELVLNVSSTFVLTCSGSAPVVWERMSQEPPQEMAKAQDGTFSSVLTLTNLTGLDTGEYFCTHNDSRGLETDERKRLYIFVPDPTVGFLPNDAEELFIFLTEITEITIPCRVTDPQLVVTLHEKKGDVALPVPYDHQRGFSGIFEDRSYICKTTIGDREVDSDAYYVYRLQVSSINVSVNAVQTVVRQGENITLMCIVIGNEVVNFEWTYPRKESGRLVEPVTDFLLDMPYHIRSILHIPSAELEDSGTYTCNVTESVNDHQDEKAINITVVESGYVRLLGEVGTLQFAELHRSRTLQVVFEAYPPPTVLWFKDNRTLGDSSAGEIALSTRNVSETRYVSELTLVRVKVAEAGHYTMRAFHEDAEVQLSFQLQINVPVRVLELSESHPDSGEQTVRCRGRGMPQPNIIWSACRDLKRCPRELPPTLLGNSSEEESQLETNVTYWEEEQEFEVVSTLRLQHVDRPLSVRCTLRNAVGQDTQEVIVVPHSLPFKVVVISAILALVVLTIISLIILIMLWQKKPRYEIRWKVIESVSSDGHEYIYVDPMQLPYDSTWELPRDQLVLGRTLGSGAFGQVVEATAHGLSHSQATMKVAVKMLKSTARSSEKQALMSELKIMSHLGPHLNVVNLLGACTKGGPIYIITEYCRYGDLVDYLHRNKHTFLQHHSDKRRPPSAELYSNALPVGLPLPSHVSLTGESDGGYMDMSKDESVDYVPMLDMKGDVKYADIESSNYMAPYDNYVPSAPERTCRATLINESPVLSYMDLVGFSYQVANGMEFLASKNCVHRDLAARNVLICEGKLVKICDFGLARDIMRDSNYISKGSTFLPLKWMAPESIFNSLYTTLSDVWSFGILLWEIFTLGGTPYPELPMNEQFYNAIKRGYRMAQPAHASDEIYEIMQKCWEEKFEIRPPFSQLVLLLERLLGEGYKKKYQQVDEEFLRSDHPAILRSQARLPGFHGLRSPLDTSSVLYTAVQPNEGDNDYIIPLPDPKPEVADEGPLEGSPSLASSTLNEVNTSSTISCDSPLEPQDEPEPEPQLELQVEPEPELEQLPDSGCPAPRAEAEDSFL
Tyrosine-protein kinase CSK (Homo sapiens), sequence (P41240 2-450 limits assumed): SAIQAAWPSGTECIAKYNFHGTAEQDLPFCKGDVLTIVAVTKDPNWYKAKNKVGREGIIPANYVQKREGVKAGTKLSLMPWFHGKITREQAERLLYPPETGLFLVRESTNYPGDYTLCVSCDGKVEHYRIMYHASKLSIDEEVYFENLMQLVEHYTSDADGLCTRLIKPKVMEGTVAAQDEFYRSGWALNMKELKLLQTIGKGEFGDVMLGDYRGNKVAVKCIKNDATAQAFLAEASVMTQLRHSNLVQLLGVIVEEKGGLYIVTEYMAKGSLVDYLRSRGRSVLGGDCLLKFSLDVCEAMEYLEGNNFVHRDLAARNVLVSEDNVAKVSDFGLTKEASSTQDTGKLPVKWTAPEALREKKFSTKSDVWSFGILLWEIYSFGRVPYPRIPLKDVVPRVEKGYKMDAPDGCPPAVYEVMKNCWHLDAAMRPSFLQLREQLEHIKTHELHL
Tyrosine-protein kinase Lck (Homo sapiens), sequence (P06239 2-509 limits assumed): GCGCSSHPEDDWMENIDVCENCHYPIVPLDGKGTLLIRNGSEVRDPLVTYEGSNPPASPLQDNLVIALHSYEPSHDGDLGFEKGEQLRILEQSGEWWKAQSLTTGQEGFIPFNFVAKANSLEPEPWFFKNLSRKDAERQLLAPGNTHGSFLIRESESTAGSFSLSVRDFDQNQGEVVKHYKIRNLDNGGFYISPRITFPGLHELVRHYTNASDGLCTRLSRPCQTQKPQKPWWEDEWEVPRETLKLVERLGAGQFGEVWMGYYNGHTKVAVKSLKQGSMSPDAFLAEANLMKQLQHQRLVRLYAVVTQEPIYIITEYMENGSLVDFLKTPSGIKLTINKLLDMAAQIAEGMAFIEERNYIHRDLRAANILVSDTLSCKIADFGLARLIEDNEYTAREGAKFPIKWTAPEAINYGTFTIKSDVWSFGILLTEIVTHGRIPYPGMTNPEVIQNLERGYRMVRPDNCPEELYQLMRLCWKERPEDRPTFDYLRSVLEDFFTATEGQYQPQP
Tyrosine-protein kinase Blk (Mus musculus), sequence (P16277 whole entry): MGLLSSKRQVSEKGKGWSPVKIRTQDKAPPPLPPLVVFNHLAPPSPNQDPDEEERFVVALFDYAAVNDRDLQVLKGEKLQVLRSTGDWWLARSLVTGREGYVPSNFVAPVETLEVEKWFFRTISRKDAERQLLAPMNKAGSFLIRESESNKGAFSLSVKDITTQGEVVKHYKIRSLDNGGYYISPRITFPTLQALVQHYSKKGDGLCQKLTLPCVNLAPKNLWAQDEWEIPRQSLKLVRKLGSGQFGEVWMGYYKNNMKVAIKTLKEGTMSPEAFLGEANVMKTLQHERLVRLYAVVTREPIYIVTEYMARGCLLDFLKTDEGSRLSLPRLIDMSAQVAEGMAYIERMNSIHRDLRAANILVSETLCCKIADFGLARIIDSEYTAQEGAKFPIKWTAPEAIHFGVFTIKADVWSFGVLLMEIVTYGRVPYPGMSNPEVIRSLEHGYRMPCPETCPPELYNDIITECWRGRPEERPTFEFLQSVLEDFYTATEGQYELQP
Mitogen-activated protein kinase 10 (Rattus norvegicus), sequence (P49187 whole entry, looked up): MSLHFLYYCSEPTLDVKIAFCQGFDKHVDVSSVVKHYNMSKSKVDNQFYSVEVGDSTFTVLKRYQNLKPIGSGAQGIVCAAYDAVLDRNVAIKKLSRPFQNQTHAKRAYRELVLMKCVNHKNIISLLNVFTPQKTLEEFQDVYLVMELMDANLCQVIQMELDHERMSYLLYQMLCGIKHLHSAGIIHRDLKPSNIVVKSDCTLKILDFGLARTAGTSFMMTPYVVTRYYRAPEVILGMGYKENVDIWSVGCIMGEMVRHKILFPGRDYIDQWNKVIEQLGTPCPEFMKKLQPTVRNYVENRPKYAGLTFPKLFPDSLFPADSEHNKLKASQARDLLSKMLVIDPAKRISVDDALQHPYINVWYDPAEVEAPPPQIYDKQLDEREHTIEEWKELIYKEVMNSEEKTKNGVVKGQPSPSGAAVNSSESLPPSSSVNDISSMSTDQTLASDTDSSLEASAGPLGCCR
Tyrosine-protein kinase Yes (Homo sapiens), sequence (P07947 2-543 limits assumed): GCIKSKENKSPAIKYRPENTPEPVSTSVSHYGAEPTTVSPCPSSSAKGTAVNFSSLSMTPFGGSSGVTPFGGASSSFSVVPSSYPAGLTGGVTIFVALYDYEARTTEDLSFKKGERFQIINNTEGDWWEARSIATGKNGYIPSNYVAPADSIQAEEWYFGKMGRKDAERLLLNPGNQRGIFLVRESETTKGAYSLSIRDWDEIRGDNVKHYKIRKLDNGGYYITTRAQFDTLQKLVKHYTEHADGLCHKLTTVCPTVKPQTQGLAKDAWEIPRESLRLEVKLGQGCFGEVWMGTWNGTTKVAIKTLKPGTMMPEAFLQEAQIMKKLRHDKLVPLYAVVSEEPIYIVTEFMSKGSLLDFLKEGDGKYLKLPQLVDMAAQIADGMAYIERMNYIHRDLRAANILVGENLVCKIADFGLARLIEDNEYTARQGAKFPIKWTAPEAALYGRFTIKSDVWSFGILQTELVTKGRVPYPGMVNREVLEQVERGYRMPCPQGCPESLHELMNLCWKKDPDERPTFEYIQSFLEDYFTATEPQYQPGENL

Broadly, the IC50 is the concentration that inhibits the measured activity by half. With `COCCCn1cc(C2=C(c3ccccc3O)C(=O)NC2=O)c2cccnc21`, the values for the IC50 in assay [1] and in assay [9] were 4.36 µM and 2 µM, respectively. The Activity in [2] came to 81%; in assay [3] it was 98%; in assay [4], 75%; in assay [5], 89%; in [6], 32%; in assay [7], 79%. In addition, the Activity in [8] stood at 52%; in assay [10], 50%; in [11], 46%; in [12] it was 57%; in assay [13], 92%; in assay [14], 93%. Further, the Activity in assay [15] is 84%; in [16], 96%; in assay [17] it was 97%; in [18], 54%; in assay [19], 82%; in assay [20], 89%.

As usually defined, the EC50 is the concentration giving half of the maximal effect. Turning to `COc1ccccc1C1=C(c2cn(CCCNC(=O)OC(C)(C)C)c3ncccc23)C(=O)NC1=O`, the IC50 amounted to 2.26 µM in assay [1], 0.64 µM in assay [9], 0.57 µM in [21] and 1.8 µM in assay [23]. In addition, the Activity came to 91% in assay [2]; 105% in [3]; 63% in assay [4]; 95% in assay [5]; 15% in assay [6]; 87% in assay [7]. The Activity was found to be 68% in assay [8]; 24% in assay [10]; 71% in [11]; 61% in assay [12]; 95% in [13]; 103% in [14]. For the same compound, the Activity is 67% in assay [15]; 93% in [16]; 31% in assay [18]; 91% in [19]; 42% in [20]. In assay [22], this compound had an EC50 of 0.04 µM.

One may read the inhibition as the percentage by which the read-out fell short of the control. Compound `O=C1NC(=O)C(c2cn(CCCO)c3ncccc23)=C1c1ncc(C(F)(F)F)cc1Cl` showed an IC50 in assay [24] above 10 µM. The Activity in [2] stood at 83%; in [3], 87%; in [4] it was 67%; in assay [5], 74%; in assay [6], 70%; in assay [7], 81%. In addition, the Activity in [8] was 76%; in [10], 59%; in assay [11] it was 66%; in assay [13] it was 87%; in assay [14] it was 64%; in assay [15] it was 82%. The Activity in assay [16] is 77%; in [17], 85%; in [18], 77%; in assay [19] it was 82%; in assay [20] it was 93%; in assay [26], 66%. Besides, in assay [25], the inhibition is below 50%. The EC50 in assay [22] is 0.62 µM.
